# Measurements reported in PubChem BioAssay.
# The list shows a part of the results. A number with no mark means an inactive call.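 Rule for the calls: active = mean percent activation of the reporter above a cutoff set as the average over tested compounds plus their standard deviation; inactive = the rest.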
# Molecular target: Oxysterols receptor LXR-beta (Homo sapiens) (UniProt P55055)
# Test: nonspecific reporter activation via LXR – cell-based, luminescence, HEK293, H. contortus campaign, counter-screen for hcDAF-12 agonist project, confirmation (AID 743027)
# Settings: HEK293 Gal4-LXR tk-luc reporter, 24 h, at 6.8 µM, active compounds read high, normalized: DMSO 0%, positive control 100%
# Method in brief: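 Assay system: Gal4-LXR and tk-luc reporter transfected HEK293 cells; Compound: 6.8 µM single dose; Times: one-day compound treatment at 37 °C; Technique: One-Glo luciferase luminescence; Read-out basis: % activation relative to DMSO and positive-control wells; Benchmarks: DMSO low control, positive-control high control; Repeats: three replicates per compound.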
# Chain of Oxysterols receptor LXR-beta (Homo sapiens) (P55055 whole entry, looked up): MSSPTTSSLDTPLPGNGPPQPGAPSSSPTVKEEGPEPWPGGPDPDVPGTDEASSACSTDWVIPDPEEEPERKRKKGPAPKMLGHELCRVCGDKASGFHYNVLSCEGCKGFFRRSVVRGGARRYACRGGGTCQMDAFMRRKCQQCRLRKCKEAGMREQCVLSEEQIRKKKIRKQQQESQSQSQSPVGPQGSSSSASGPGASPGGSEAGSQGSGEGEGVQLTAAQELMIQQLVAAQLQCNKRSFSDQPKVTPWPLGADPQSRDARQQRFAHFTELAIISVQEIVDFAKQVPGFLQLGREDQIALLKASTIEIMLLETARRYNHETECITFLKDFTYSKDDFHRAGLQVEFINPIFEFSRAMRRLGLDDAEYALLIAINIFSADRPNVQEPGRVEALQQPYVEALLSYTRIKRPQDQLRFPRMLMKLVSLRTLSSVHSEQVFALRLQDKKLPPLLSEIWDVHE
row,SMILES,activation [%]
1,O=[N+]([O-])c1ccc2oc(-c3cccc(O)c3)nc2c1,1.82
2,NNC(=O)C1CCCn2c1nc1sc3c(c1c2=O)CCCC3 (stereo not given),-0.2
3,Clc1cccc(-c2nc3nc4ccccc4nc3n2Cc2ccco2)c1,0.26
4,COc1ccccc1C(=O)NCc1nnc(SC(C)C(=O)Nc2nccs2)n1C (stereo not given),-0.14
5,O=C(O)c1[nH]c2ccccc2c1C(c1cccc(O)c1)c1c(C(=O)O)[nH]c2ccccc12,-0.02
6,O=C(CN1CCCCC1)NC(=O)Nc1ccccc1F,0.17
7,c1ccc(-c2cc(-c3ccccc3)[nH]n2)cc1,1.43
8,COc1ccccc1-c1nnc(NC(=O)c2ccc3ncsc3c2)o1,0.28
9,Cc1cc(O)c(C(=O)/C=C/c2c(F)c(F)c(F)c(F)c2F)c(=O)o1,-0.23
10,COc1ccc(C2CC(c3cccs3)=Nc3ccccc3S2)cc1OC (stereo not given),-0.03
11,Cc1cccnc1NC(=O)Cn1c(=O)oc2ccccc21,-0.23
12,Cc1ccc(S(=O)(=O)Nc2nc3ccccc3nc2N2CCc3ccccc3C2)cc1,0.14
13,NC(=O)Nc1ccccc1C(=O)NCCc1ccccc1,0.34
14,Cc1nc2cc(NC(=O)Nc3cccc(F)c3)ccc2n1C,1.98
15,O=C(COc1cccc(Cl)c1)NCc1ccccc1,-0.12
16,COc1ccc(Nc2nc(-c3ccccc3)cs2)cc1,1.88
17,NC(=O)c1c(NC(=O)c2ccccc2)sc2c1CCCC2,1.21
18,CCc1ccc(NC(=O)N2CCc3ccccc3C2)cc1,0.65
19,Nc1ccc2[nH]c(=S)sc2c1,0.01
20,O=C(/C=C/c1cnc2ccccc2n1)NC1CCCCCC1,0.79

row,SMILES,activation [%]
1,Nc1ccccc1/C=N\N=C/c1ccccc1N,1.76
2,CCS(=O)(=O)c1cc([N+](=O)[O-])c(Sc2ccccc2N)s1,0.38
3,Cc1ccc(-c2nc3ccccc3[nH]2)cc1N,2.07
4,CC(=O)N1CCN(c2ccccc2NC(=S)NC(=O)c2cc3ccccc3o2)CC1,-0.28
5,O=C(NC(Cc1c[nH]c2ccccc12)C(=O)O)/C(=C/c1ccco1)NC(=O)c1ccccc1 (stereo not given),0.05
6,Cc1ccc(C(=O)O/N=C(\N)c2ccccn2)cc1Cl,1.52
7,COc1cc2ccccc2cc1C(=O)Nc1ccccc1C,0.82
8,Cc1c(C=O)c2ccccc2n1CC(=O)O,-0.12
9,CC(C)c1ccc(C=NNc2ccc([N+](=O)[O-])cn2)cc1,1.84
10,OC(COc1ccc2ccccc2c1)CN1CCOCC1 (stereo not given),0.33
11,CCn1cc(CN2CCN(CC(C)(C)C)C(CCO)C2)c2ccccc21 (stereo not given),-0.12
12,Cc1c(C(=O)Nc2ccccn2)oc2ccc(Br)cc12,1.8
13,O=C(Oc1ccc([N+](=O)[O-])cc1)c1ccc2ccccc2n1,-0.2
14,Cc1ccccc1C(=O)N[C@H](C(=O)N1CCC[C@H]1C(=O)NCc1ccccc1)C(C)C,-0.15
15,COc1ccc(-c2cn3ccc(C)cc3n2)cc1,1.71
16,COc1ccc(OCc2cc(C(=O)N3CCCC3)no2)c2ccccc12,0.67
17,Clc1ccc(-c2cc(-c3ccccn3)on2)c(Cl)c1,1.95
18,CCc1ccc(-c2cc(C(=O)NN3CCN(C)CC3)c3ccccc3n2)cc1,-0.24
19,Cc1cccc(Nc2nc(-c3ccccc3)cs2)n1,1.85
20,Fc1ccc2nc(Nc3nc4c(s3)CCCC4)sc2c1,1.24
